Blank lines part the entries; values can stand above or below the compound they belong to.
Experiments:
[1] = Antiproliferative activity against human PC3 cells at 10 uM after 72 hrs by Alamar Blue assay relative to control; details: PC-3, 72 h
[2] = Antiproliferative activity against human PC3 cells after 72 hrs by Alamar Blue assay; details: PC-3, 72 h
[3] = Cell cycle arrest in human PC3 cells assessed as accumulation at S phase at 0.1 uM after 24 hrs by propidium iodide staining-based flow cytometric method (reference value: 15.8 +/- 0.3%); type: functional; details: PC-3
Outline: (§1)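 PC3 cells exposed 24 h to 0 (DMSO only), 0.1, 0.3 or 1 μM. Cells collected, washed in ice-cold PBS, fixed in 70% EtOH at −20 °C for 16 h. Stained 20 min at room temperature with 0.1% Triton X-100, 0.2 mg RNaseA and 2 μL PI (1 mg/mL) in 1 mL, then flow cytometry. Phase distribution fitted by ModFit.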

PC-3 [4] = experiment: Induction of apoptosis in human PC3 cells assessed as increase in nuclear intensity after 72 hrs by Hoechst 33342/mitotracker deep red/cellmask plasma membrane probe-based fluorescence microscopy; type: functional, cell-based
Outline: (§2)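 PC3 cells seeded at 2000/well onto compound, grown 72 h at 37 °C, 5% CO2. Stained 30 min at 37 °C with Hoechst 33342 (1/1000), 1 μM MitoTracker Deep Red and CellMask plasma membrane (1/1000), then PBS wash. Automated wide-field imaging at 20×, 25 fields/well. Nuclei segmented by Hoechst, cytoplasm by CellMask, border cells excluded. Results normalized to DMSO; at least two experiments.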

[5] = Cell cycle arrest in human PC3 cells assessed as accumulation at G2/M phase at 0.1 uM after 24 hrs by propidium iodide staining-based flow cytometric method (reference value: 8.9 +/- 1.5%); type: functional; details: PC-3
Outline: as §1

PC-3 [6] = experiment: Induction of apoptosis in human PC3 cells assessed as increase in mitochondrial intensity after 72 hrs by Hoechst 33342/mitotracker deep red/cellmask plasma membrane probe-based fluorescence microscopy; type: functional, cell-based
Outline: as §2

PC-3 [7] = experiment: Induction of apoptosis in human PC3 cells assessed as appearance of rounded cells after 72 hrs by Hoechst 33342/mitotracker deep red/cellmask plasma membrane probe-based fluorescence microscopy; type: functional, cell-based
Outline: as §2

[8] = Cell cycle arrest in human PC3 cells assessed as accumulation at G2/M phase at 0.3 uM after 24 hrs by propidium iodide staining-based flow cytometric method (reference value: 8.9 +/- 1.5%); type: functional; details: PC-3
Outline: as §1

[9] = Cell cycle arrest in human PC3 cells assessed as accumulation at G0/G1 phase at 0.1 uM after 24 hrs by propidium iodide staining-based flow cytometric method (reference value: 75.3 +/- 1.8%); type: functional; details: PC-3
Outline: as §1

[10] = Cell cycle arrest in human PC3 cells assessed as accumulation at G2/M phase at 1 uM after 24 hrs by propidium iodide staining-based flow cytometric method (reference value: 8.9 +/- 1.5%); type: functional; details: PC-3
Outline: as §1

[11] = Cell cycle arrest in human PC3 cells assessed as accumulation at S phase at 0.3 uM after 24 hrs by propidium iodide staining-based flow cytometric method (reference value: 15.8 +/- 0.3%); type: functional; details: PC-3
Outline: as §1

PC-3 [12] = experiment: Induction of apoptosis in human PC3 cells assessed as appearance of aggregated mitochondrial texture after 72 hrs by Hoechst 33342/mitotracker deep red/cellmask plasma membrane probe-based fluorescence microscopy; type: functional, cell-based
Outline: as §2

[13] = Cell cycle arrest in human PC3 cells assessed as accumulation at S phase at 1 uM after 24 hrs by propidium iodide staining-based flow cytometric method (reference value: 15.8 +/- 0.3%); type: functional; details: PC-3
Outline: as §1

PC-3 [14] = experiment: Induction of apoptosis in human PC3 cells assessed as increase in cell area after 72 hrs by Hoechst 33342/mitotracker deep red/cellmask plasma membrane probe-based fluorescence microscopy; type: functional
Outline: as §2

[15] = Cell cycle arrest in human PC3 cells assessed as accumulation at G0/G1 phase at 1 uM after 24 hrs by propidium iodide staining-based flow cytometric method (reference value: 75.3 +/- 1.8%); type: functional; details: PC-3
Outline: as §1

PC-3 [16] = experiment: Induction of apoptosis in human PC3 cells assessed as chromatin condensation after 72 hrs by Hoechst 33342/mitotracker deep red/cellmask plasma membrane probe-based fluorescence microscopy; type: functional, cell-based
Outline: as §2

[17] = Cell cycle arrest in human PC3 cells assessed as accumulation at G0/G1 phase at 0.3 uM after 24 hrs by propidium iodide staining-based flow cytometric method (reference value: 75.3 +/- 1.8%); type: functional; details: PC-3
Outline: as §1

PC-3 [18] = experiment: Induction of apoptosis in human PC3 cells assessed as increase in mitochondrial area after 72 hrs by Hoechst 33342/mitotracker deep red/cellmask plasma membrane probe-based fluorescence microscopy; type: functional, cell-based
Outline: as §2

PC-3 [19] = experiment: Induction of apoptosis in human PC3 cells assessed as increase in cell size after 72 hrs by Hoechst 33342/mitotracker deep red/cellmask plasma membrane probe-based fluorescence microscopy; type: functional
Outline: as §2

SMILES: C[C@H]1[C@H](C)C(=O)O[C@@H]1c1ccc2c(c1)OCO2
inhibition at 10 µM [1]: 15%

SMILES: COc1cc([C@@H]2c3cc4c(c(OC)c3C[C@H]3COC(=O)[C@@H]32)OCO4)cc(OC)c1OC
IC50 [2]: 16 nM

SMILES: COc1cc([C@@H]2c3cc4c(cc3C[C@H]3COC(=O)[C@@H]32)OCO4)cc(OC)c1OC [DESOXYPODOPHYLLOTOXIN]
IC50 [2]: 18 nM

SMILES: C[C@H](Cc1ccc2c(c1)OCO2)[C@H](C)Cc1ccc2c(c1)OCO2
inhibition at 10 µM [1]: 27%

SMILES: COc1cc(C(=O)O[C@@H](c2ccc3c(c2)OCO3)[C@H](C)C(C)=O)ccc1O
Activity [3]: 27.5%
Activity (PC-3 [4]): Dose-dependent effect
Activity [5]: 9.9%
Activity (PC-3 [6]): Dose-dependent effect
Activity (PC-3 [7]): Dose-dependent effect
Activity [8]: 4.4%
Activity [9]: 62.6%
IC50 [2]: 1910 nM
Activity [10]: 3.8%
Activity [11]: 32.2%
Activity (PC-3 [12]): Dose-dependent effect
Activity [13]: 35.1%
Activity (PC-3 [14]): Dose-dependent effect
Activity [15]: 61.1%
Activity (PC-3 [16]): Dose-dependent effect
Activity [17]: 63.4%
Activity (PC-3 [18]): Dose-dependent effect
Activity (PC-3 [19]): Dose-dependent effect

SMILES: COc1cc([C@@H]2O[C@H](c3ccc4c(c3)OCO4)[C@@H](C)[C@@H]2C)ccc1O
IC50 [2]: 5110 nM

SMILES: CC(=O)O[C@H]1C(=O)[C@@]2(C)[C@H]([C@H](OC(=O)c3ccccc3)[C@]3(O)C[C@H](OC(=O)[C@H](O)[C@@H](NC(=O)c4ccccc4)c4ccccc4)C(C)=C1C3(C)C)[C@]1(OC(C)=O)CO[C@@H]1C[C@@H]2O [PACLITAXEL]
IC50 [2]: 2 nM

SMILES: COc1cc(C(c2ccc(O)c(OC)c2)[C@@H](C)[C@H](C)CO)ccc1O
IC50 [2]: 6360 nM

The remaining lines, values ahead:

IC50 [2]: 47 nM
SMILES: COc1cc([C@@H]2c3cc4c(c(OC)c3C[C@H]3COC(=O)[C@@H]32)OCO4)cc2c1OCO2

IC50 [2]: 2060 nM
SMILES: COc1cc([C@@H]2c3cc4c(cc3C[C@@H](C)[C@@H]2C)OCO4)cc2c1OCO2

IC50 [2]: 1630 nM
SMILES: COc1cc([C@@H]2c3cc4c(cc3C[C@@H](C)[C@@H]2C(=O)O)OCO4)cc2c1OCO2

IC50 [2]: 50 nM
SMILES: COc1cc([C@@H]2c3cc4c(cc3C[C@H]3COC(=O)[C@@H]32)OCO4)cc2c1OCO2 [AUSTROBAILIGNAN 1]

IC50 [2]: 823 nM
SMILES: COc1cc([C@@H]2c3cc4c(cc3C[C@@H](C)[C@@H]2C)OCO4)cc(OC)c1OC
